ChEMBL document CHEMBL1140440, “Simple but highly effective three-dimensional chemical-feature-based pharmacophore model for diketo acid derivatives as hepatitis C virus RNA-dependent RNA polymerase inhibitors” (J Med Chem, 2005)

What follows are compounds tested against RNA-directed RNA polymerase (Hepacivirus hominis, UniProt O39930) (assay: Inhibitory concentration against NS5B HCV polymerase using [alpha-32P]UTP as radioligand (30 degree C for 2 h, at pH 7.5 with Tris-HCl buffer)).
Procedure, shortened: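 Recombinant HCV RdRp (1 nM) in 20 mM Tris-HCl pH 7.5, 5 mM MgCl2, 1 mM DTT, 1 mM EDTA, RNase inhibitor, 50 µg/mL actinomycin D, 10 µg/mL RNA template, 0.5 mM ATP/CTP/GTP, [α-32P]UTP, limiting nucleotide 10 µM. 30 °C, 2 h; proteinase K stop, extraction, urea-PAGE, phosphorimaging. IC50s rescaled by a reference inhibitor's measured/literature IC50 ratio.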

Chain of RNA-directed RNA polymerase (O39930 whole entry): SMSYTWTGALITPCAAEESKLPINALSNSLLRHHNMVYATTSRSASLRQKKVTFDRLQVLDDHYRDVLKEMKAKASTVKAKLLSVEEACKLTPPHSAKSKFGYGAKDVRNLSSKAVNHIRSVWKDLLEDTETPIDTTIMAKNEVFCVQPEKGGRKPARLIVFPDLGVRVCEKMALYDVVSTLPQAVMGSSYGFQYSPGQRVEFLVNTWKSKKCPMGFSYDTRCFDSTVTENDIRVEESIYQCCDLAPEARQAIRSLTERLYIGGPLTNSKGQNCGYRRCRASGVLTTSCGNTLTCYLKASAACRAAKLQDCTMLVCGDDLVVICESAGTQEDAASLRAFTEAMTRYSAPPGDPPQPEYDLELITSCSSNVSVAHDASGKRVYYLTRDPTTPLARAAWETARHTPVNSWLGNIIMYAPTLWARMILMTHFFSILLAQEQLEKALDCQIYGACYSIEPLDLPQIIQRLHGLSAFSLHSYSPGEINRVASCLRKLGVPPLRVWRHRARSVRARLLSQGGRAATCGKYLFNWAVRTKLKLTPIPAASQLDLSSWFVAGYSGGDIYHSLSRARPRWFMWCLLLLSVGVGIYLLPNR

IC50	SMILES
14 µM	Cc1cc(/C(O)=C/C(=O)C(=O)O)c(C)o1
48 µM	Cc1coc(C)c1/C(O)=C/C(=O)C(=O)O
18 µM	O=C(O)C(=O)/C=C(O)/C=C/c1c[nH]c2ccc(Cl)cc12
8.2 µM	Cc1cc(C)c(/C(O)=C/C(=O)C(=O)O)s1
167 µM	Cc1sc(-c2ccccc2)cc1/C(O)=C/C(=O)C(=O)O
6.7 µM	O=C(O)C(=O)/C=C(\O)C12C[C@H]3C[C@@H](C1)C[C@@H](C2)C3
19 µM	O=C(O)C(=O)/C=C(\O)c1cccc(NC(=O)C(=O)O)c1
8.3 µM	O=C(O)C(=O)/C=C(\O)c1ccccc1Cc1ccc(F)cc1
17 µM	O=C(O)C(=O)/C=C(\O)c1cccc(NCc2ccccc2)c1
7.4 µM	O=C(O)C(=O)/C=C(\O)c1cccn1Cc1c(F)cccc1F
13 µM	O=C(O)C(=O)/C=C(\O)c1cccn1Cc1ccc(O)cc1
58 µM	Cc1ccc(/C(O)=C/C(=O)C(=O)O)o1
80 µM	O=C(O)C(=O)/C=C(\O)c1ccsc1Cc1cccc(F)c1
28 µM	O=C(O)C(=O)/C=C(\O)c1cccc(-c2ccccc2)c1
8 µM	O=C(O)C(=O)/C=C(\O)c1cccc(OCc2ccccc2)c1
65 µM	O=C(O)C(=O)/C=C(\O)c1ccc(Cc2ccc(F)cc2)s1
7.5 µM	O=C(O)C(=O)/C=C(\O)c1ccsc1Sc1cccc(Cl)c1
16 µM	COc1ccc(Cn2cccc2/C=C/C(O)=C/C(=O)C(=O)O)cc1
1 µM	O=C(O)C(=O)/C=C(\O)c1cccc(O)c1
74 µM	O=C(O)C(=O)/C=C(\O)c1ccc(Cc2cccc(F)c2)s1
0.14 µM	O=C(O)C(=O)/C=C(\O)c1cccc(NS(=O)(=O)c2cc(Cl)cc(Cl)c2)c1
68 µM	O=C(O)C(=O)/C=C(\O)c1ccc(Cc2ccccc2)s1

IC50	SMILES
24 µM	O=C(O)C(=O)/C=C(\O)c1cccn1Cc1ccccc1Cl
0.95 µM	O=C(O)C(=O)/C=C(\O)c1cccc(OCc2ccsc2C(=O)O)c1
93 µM	O=C(O)C(=O)/C=C(\O)c1cccn1Cc1ccc(F)cc1
41 µM	O=C(O)C(=O)/C=C(\O)c1ccc(-c2ccc(F)c(Cl)c2)o1
21 µM	Cn1cc(/C(O)=C/C(=O)C(=O)O)cc1Cc1cccc(F)c1
4 µM	O=C(O)C(=O)/C=C(\O)c1ccsc1
19 µM	O=C(O)C(=O)/C=C(\O)c1cccc(Oc2ccccc2)c1
50 µM	O=C(O)C(=O)/C=C(\O)c1cccc(OCc2cccc(Oc3ccccc3)c2)c1
84 µM	O=C(O)C(=O)/C=C(\O)c1cccc(N2CCCC2)c1
44 µM	O=C(O)C(=O)/C=C(\O)c1ccccc1OCc1ccccc1
6.3 µM	N#Cc1ccccc1Cn1cccc1/C(O)=C/C(=O)C(=O)O
26 µM	O=C(O)C(=O)/C=C(\O)c1cnc2cc(Cl)ccc2c1O
13 µM	O=C(O)C(=O)/C=C(\O)c1cccn1Cc1ccc2ccccc2c1
16 µM	Cn1cc(C(=O)c2ccc(F)cc2)cc1/C=C/C(O)=C/C(=O)C(=O)O
18 µM	Cc1ccccc1Cn1cccc1/C=C/C(O)=C/C(=O)C(=O)O
50 µM	O=C(O)C(=O)/C=C(\O)c1ccco1
6 µM	O=C(O)C(=O)/C=C(\O)c1cccc(OCc2cc(-c3ccccc3)on2)c1
30 µM	O=C(O)C(=O)/C=C(\O)c1cccn1Cc1cccc(F)c1
13 µM	N#CCCCCn1cccc1/C(O)=C/C(=O)C(=O)O
9.9 µM	O=C(O)C(=O)/C=C(\O)c1sccc1Cc1cccc(F)c1
0.056 µM	N#Cc1cc(Cl)c(Cl)cc1COc1cccc(/C(O)=C/C(=O)C(=O)O)c1
18 µM	O=C(O)C(=O)/C=C(O)/C=C/c1cccn1Cc1cccc(F)c1

IC50	SMILES
8.2 µM	O=C(O)C(=O)/C=C(\O)c1ccc(N2CCCCC2)s1
4.6 µM	N#Cc1cccc(Cn2ccc(/C(O)=C/C(=O)C(=O)O)c2)c1
28 µM	Cc1ccc(Cn2cccc2/C=C/C(O)=C/C(=O)C(=O)O)cc1
0.11 µM	N#CCCCOc1ccc(O)cc1/C(O)=C/C(=O)C(=O)O
82 µM	O=C(O)C(=O)/C=C(\O)c1ccc(Cc2cccc(Cl)c2)s1
27 µM	O=C(O)C(=O)/C=C(\O)c1cc2c(s1)-c1cc(F)ccc1OC2
29 µM	O=C(O)C(=O)/C=C(\O)c1cccn1Cc1ccccc1
0.67 µM	O=C(O)C(=O)/C=C(\O)c1cccc(OCc2cccc3ccccc23)c1
12 µM	Cc1cccc(/C(O)=C/C(=O)C(=O)O)c1
5.6 µM	O=C(O)C(=O)/C=C(\O)c1ccccc1
1.4 µM	O=C(O)C(=O)/C=C(\O)c1cc(O)cc(OCc2ccccc2)c1
50 µM	O=C(O)C(=O)/C=C(\O)c1cccc(OCc2ccc(-c3ccccc3)cc2)c1
7.6 µM	COc1cccc(Cn2cccc2/C(O)=C/C(=O)C(=O)O)c1
32 µM	O=C(O)C(=O)/C=C(\O)c1cccc(Cc2cc(Br)cc(Br)c2)c1
0.1 µM	N#Cc1cccc(Cl)c1COc1cc(O)cc(/C(O)=C/C(=O)C(=O)O)c1
40 µM	COc1cccc(/C(O)=C/C(=O)C(=O)O)c1
2 µM	Cc1ccc(/C(O)=C/C(=O)C(=O)O)c(C)c1
18 µM	O=C(O)C(=O)/C=C(\O)c1ccsc1Cc1ccc(F)cc1
0.38 µM	N#CCCCOc1ccccc1/C(O)=C/C(=O)C(=O)O
18 µM	O=C(O)C(=O)/C=C(\O)c1cc(I)cn1Cc1ccc(F)cc1
81.4 µM	CCCCS(=O)(=O)N1CCCC(Cc2ccc(Cl)cc2)(/C(O)=C/C(=O)C(=O)O)C1 (stereo unspecified)
0.049 µM	O=C(O)C(=O)/C=C(\O)c1cccc(NS(=O)(=O)c2cc(Cl)c(Cl)cc2Cl)c1
